Ratio, TPE and ED50 data for 3 compounds are collected here from ChEMBL document CHEMBL1126893, “Synthesis and CLOGP correlation of imidooxy anticonvulsants” (J Med Chem, 1993).

The source made the active and inactive calls. No cut-off for these calls is given here.

For assay [1], the system named is Mus musculus. Nature of the assay: Anticonvulsant activity was measured by subcutaneous pentylenetetrazole test on mice at 4 h at the dose of 300 mg/kg; number of animals protected/number of animals tested, 0/1. It is filed as functional.
The subject of assay [2] is Mus musculus. Nature of the assay: Anticonvulsant activity was measured by rotarod toxicity test on mice at 4 hr at the dose of 100 mg/kg; number of animals protected/number of animals tested 0/4. Type of assay: functional. (Falling from the rotarod earlier than controls is read as motor impairment.)
The subject of assay [3] is Mus musculus. Nature of the assay: Anticonvulsant activity was measured by subcutaneous pentylenetetrazole test on mice at 0.50 hr at the dose of 50 mg/kg; number of animals protected/number of animals tested 0/4. Type of assay: functional.
Assay [4] relates to Mus musculus. As to the kind of experiment: Anticonvulsant activity was measured by maximal electroshock test on mice at 0.50 hr at the dose of 50 mg/kg; number of animals protected/number of animals tested 0/4. Type of assay: functional. A general note: In the maximal electroshock model the usual endpoint is tonic extension of the hind limbs.
Assay [5] concerns Mus musculus. As to the kind of experiment: Anticonvulsant activity was measured by subcutaneous pentylenetetrazole test on mice at 30 min at the dose of 300 mg/kg; number of animals protected/number of animals tested, 1/1. Type of assay: functional.
In assay [6] the test system is Mus musculus. As to the kind of experiment: Anticonvulsant activity was measured by subcutaneous pentylenetetrazole test on mice at 4 hr at the dose of 100 mg/kg; number of animals protected/number of animals tested, 0/3. It is filed as functional.
Assay [7] has as its system Mus musculus. As to the kind of experiment: Anticonvulsant activity was measured by maximal electroshock test on mice at 30 min at the dose of 100 mg/kg; number of animals protected/number of animals tested, 2/3. Type of assay: functional.
The test system of assay [8] is Mus musculus. Nature of the assay: Anticonvulsant activity was measured by rotarod toxicity test on mice at 1 hr at the dose of 50 mg/kg; number of animals protected/number of animals tested 0/4. It is filed as functional.
Assay [9] concerns Mus musculus. As to the kind of experiment: Anticonvulsant activity was measured by rotarod toxicity test on mice at 30 min at the dose of 100 mg/kg; number of animals protected/number of animals tested, 0/8. It is filed as functional.
Assay [10] has as its system Mus musculus. As to the kind of experiment: Anticonvulsant activity was measured by rotarod toxicity teston mice at 0.25 hr at the dose of 50 mg/kg; number of animals protected/number of animals tested 0/4. Type of assay: functional.
In assay [11] the test system is Mus musculus. As to the kind of experiment: Anticonvulsant activity was measured by maximal electroshock test on mice at 4 hr at the dose of 100 mg/kg; number of animals protected/number of animals tested, 0/3. Type of assay: functional.
In assay [12] the test system is Mus musculus. Nature of the assay: Anticonvulsant activity was measured by maximal electroshock test on mice at 2 hr at the dose of 50 mg/kg; number of animals protected/number of animals tested 0/4. It is filed as functional.
Assay [13] has as its system Mus musculus. Nature of the assay: Anticonvulsant activity was measured by rotarod toxicity teston mice at 0.50 hr at the dose of 50 mg/kg; number of animals protected/number of animals tested 0/4. Type of assay: functional.
Assay [14] concerns Mus musculus. Nature of the assay: Anticonvulsant activity was measured by maximal electroshock test on mice at 0.25 hr at the dose of 50 mg/kg; number of animals protected/number of animals tested 0/4. It is filed as functional.
For assay [15], the system named is Mus musculus. Nature of the assay: Anticonvulsant activity was measured by rotarod toxicity test on mice at 30 min at the dose of 300 mg/kg; number of animals protected/number of animals tested, 4/4. It is filed as functional.
The subject of assay [16] is Mus musculus. As to the kind of experiment: Anticonvulsant activity was measured by maximal electroshock test on mice at 4 hr at the dose of 50 mg/kg; number of animals protected/number of animals tested 0/4. It is filed as functional.
Assay [17] relates to Mus musculus. Nature of the assay: Anticonvulsant activity was measured by rotarod toxicity test on mice at 4 hr at the dose of 300 mg/kg; number of animals protected/number of animals tested, 2/2. It is filed as functional.
The subject of assay [18] is Mus musculus. As to the kind of experiment: Anticonvulsant activity was measured by maximal electroshock test on mice at 30 min at the dose of 300 mg/kg; number of animals protected/number of animals tested, 1/1. Type of assay: functional.
The test system of assay [19] is Mus musculus. As to the kind of experiment: Anticonvulsant activity was measured by maximal electroshock test on mice at 4 hr at the dose of 300 mg/kg; number of animals protected/number of animals tested, 0/1. It is filed as functional.
In assay [20] the test system is Mus musculus. Nature of the assay: Anticonvulsant activity was measured by maximal electroshock test on mice at 1 hr at the dose of 50 mg/kg; number of animals protected/number of animals tested 1/4. It is filed as functional.
Assay [21] has as its system Mus musculus. As to the kind of experiment: Anticonvulsant activity was measured by subcutaneous pentylenetetrazole test on mice at 30 min at the dose of 100 mg/kg; number of animals protected/number of animals tested, 0/1. It is filed as functional.
In assay [22] the test system is Mus musculus. As to the kind of experiment: Anticonvulsant activity was measured by rotarod toxicity test on mice at 4 hr at the dose of 50 mg/kg; number of animals protected/number of animals tested 0/4. Type of assay: functional.
For assay [23], the system named is Mus musculus. Nature of the assay: Anticonvulsant activity was measured by rotarod toxicity test on mice at 2 hr at the dose of 50 mg/kg;number of animals protected/number of animals tested 0/4. It is filed as functional.
Assay [24] deals with Mus musculus. As to the kind of experiment: Anticonvulsant activity was measured by subcutaneous pentylenetetrazole test on mice at 30 min at the dose of 100 mg/kg; number of animals protected/number of animals tested, 2/5. It is filed as functional.
In assay [25] the test system is Mus musculus. Nature of the assay: Anticonvulsant activity was measured by rotarod toxicity test on mice at 2 hr at the dose of 50 mg/kg; number of animals protected/number of animals tested, 0/4. Type of assay: functional.
Assay [26] concerns Mus musculus. Nature of the assay: Anticonvulsant activity was measured by maximal electroshock test on mice at 0.25 hr at the dose of 50 mg/kg; number of animals protected/number of animals tested, 0/4. It is filed as functional.
The subject of assay [27] is Mus musculus. As to the kind of experiment: Anticonvulsant activity was measured by maximal electroshock test on mice at 2 hr at the dose of 50 mg/kg; number of animals protected/number of animals tested, 2/4. It is filed as functional.
Assay [28] relates to Mus musculus. Nature of the assay: Anticonvulsant activity was measured by subcutaneous pentylenetetrazole test on mice at 4 hr at the dose of 100 mg/kg; number of animals protected/number of animals tested, 0/1. It is filed as functional.
Assay [29] relates to Mus musculus. Nature of the assay: Anticonvulsant activity was measured by rotarod toxicity test on mice at 4 h at the dose of 300 mg/kg; number of animals protected/number of animals tested, 0/2. It is filed as functional.
For assay [30], the system named is Mus musculus. As to the kind of experiment: Anticonvulsant activity was measured by maximal electroshock test on mice at 4 hr at the dose of 50 mg/kg; number of animals protected/number of animals tested, 0/4. It is filed as functional.
For assay [31], the system named is Mus musculus. Nature of the assay: Anticonvulsant activity was measured by rotarod toxicity teston mice at 0.25 hr at the dose of 50 mg/kg; number of animals protected/number of animals tested, 0/4. Type of assay: functional.
For assay [32], the system named is Mus musculus. As to the kind of experiment: Anticonvulsant activity was measured by rotarod toxicity teston mice at 0.50 hr at the dose of 50 mg/kg; number of animals protected/number of animals tested, 0/4. It is filed as functional.
Assay [33] deals with Mus musculus. As to the kind of experiment: Anticonvulsant activity was measured by rotarod toxicity test on mice at 4 hr at the dose of 50 mg/kg; number of animals protected/number of animals tested, number of animals protected/number of animals tested, 0/4. It is filed as functional.
For assay [34], the system named is Mus musculus. Nature of the assay: Anticonvulsant activity was measured by rotarod toxicity test on mice at 4 hr at the dose of 100 mg/kg; number of animals protected/number of animals tested, 0/4. Type of assay: functional.
For assay [35], the system named is Mus musculus. As to the kind of experiment: Anticonvulsant activity was measured by rotarod toxicity test on mice at 30 min at the dose of 300 mg/kg; number of animals protected/number of animals tested, 0/4. It is filed as functional.
In assay [36] the test system is Mus musculus. Nature of the assay: Anticonvulsant activity was measured by subcutaneous pentylenetetrazole test on mice at 30 min at the dose of 300 mg/kg; number of animals protected/number of animals tested, 5/5. Type of assay: functional.
For assay [37], the system named is Mus musculus. As to the kind of experiment: Anticonvulsant activity was measured by maximal electroshock test on mice at 30 min at the dose of 100 mg/kg; number of animals protected/number of animals tested, 1/3. Type of assay: functional.
For assay [38], the system named is Mus musculus. As to the kind of experiment: Anticonvulsant activity was measured by maximal electroshock test on mice at 0.50 hr at the dose of 50 mg/kg; number of animals protected/number of animals tested, 0/4. It is filed as functional.
The subject of assay [39] is Mus musculus. Nature of the assay: Time of peak effect of toxicity of compound was measured by both MES and sc Met test in mice. It is filed as functional. Put shortly:
(§1)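 Phase II quantification in mice after ip dosing. ED50 (scMet or MES) measured at the time of peak effect. TD50 (rotorod neurologic deficit) measured at the time of peak neurologic deficit. Medians and 95% confidence limits by the Litchfield-Wilcoxon method. Protective index = TD50/ED50. Time of peak effect determined in the MES or scMet test.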

Assay [40] has as its system Mus musculus. Nature of the assay: Time of peak effect of activity of compound was measured by both MES and sc Met test in mice. It is filed as functional. The procedure, abridged: as §1
A further assay relates to Rattus norvegicus. As to the kind of experiment: Effective dose was measured in rat by subcutaneous pentylenetetrazole method by ip administration; NE= Not effective. Type of assay: functional, organism-based.

As for `O=C1CC2(CCCC2)C(=O)N1OCc1cccc(Cl)c1`, the Ratio with Mus musculus [1] is given as 0; in the assay with Mus musculus [2] it was 0; in the assay with Mus musculus [3], 0; in the assay on Mus musculus [4], 0; in the assay on Mus musculus [5], 1; with Mus musculus [6], 0. In addition, the Ratio in the assay with Mus musculus [7] stood at 2; in the assay with Mus musculus [8] it was 0; in the assay on Mus musculus [9], 0; in the assay on Mus musculus [10] it was 0; in the assay on Mus musculus [11] it was 0; with Mus musculus [12] it was 0. Besides, the Ratio in the assay on Mus musculus [13] was found to be 0; in the assay with Mus musculus [14] it was 0; in the assay on Mus musculus [15], 4; in the assay on Mus musculus [16], 0; with Mus musculus [17] it was 2; with Mus musculus [18], 1. Besides, the Ratio with Mus musculus [19] came to 0; in the assay on Mus musculus [20] it was 1; in the assay on Mus musculus [21], 0; in the assay on Mus musculus [22], 0; in the assay on Mus musculus [23] it was 0.
Turning to `O=C1CC2(CCCC2)C(=O)N1OCc1ccccc1C(F)(F)F`, the Ratio with Mus musculus [1] worked out at 0; with Mus musculus [24] it was 2; in the assay with Mus musculus [25], 0; in the assay on Mus musculus [26], 0; with Mus musculus [27], 2; in the assay on Mus musculus [9], 0. Further, the Ratio in the assay with Mus musculus [28], in the assay on Mus musculus [29], in the assay on Mus musculus [30], with Mus musculus [31], with Mus musculus [32] and with Mus musculus [11] was 0 in each case. In addition, the Ratio in the assay with Mus musculus [33] was 0; in the assay on Mus musculus [34], 0; with Mus musculus [35] it was 0; with Mus musculus [36], 5; with Mus musculus [37] it was 1; in the assay on Mus musculus [18], 1. Besides, the Ratio in the assay with Mus musculus [19] and in the assay on Mus musculus [38] was 0 throughout.
As for `O=C1NC(=O)C(c2ccccc2)(c2ccccc2)N1` [PHENYTOIN], the TPE in the assay with Mus musculus [39] came out at 2; in the assay with Mus musculus [40], 2 toxicity. Further, the ED50 entry in the assay on Rattus norvegicus was “inactive”.
